Laboratory results taken from ChEMBL document CHEMBL5058577, “EUbOPEN Chemogenomics Library 2 (Multiplex)” (2022).

Test system: HEK-293T
Experiment: Multiplex assay against HEK293T
Type: toxicity, cell-based
Conditions: human
Procedure, shortened: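 Four dyes were applied at seeding to live cells: Hoechst33342, BioTracker Green Microtubule Cytoskeleton Dye, MitoTracker Red and Annexin V Alexa Fluor 680. Imaging after compound addition used a CQ1 microscope at 37°C and 5% CO2. CellPathfinder machine-learning gating then sorted cells into Hoechst high-intensity objects or normal cells, normal cells into healthy, pyknosed or fragmented nuclei, and pyknosed cells into mitotic or apoptotic, with tubulin, mitochondrial-mass and membrane-permeability phenotypes given as per cents of healthy-nucleus cells.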

[1] = 12 h, 1 µM, compound concentration 1 uM, replicate 1
[2] = 12 h, 1 µM, compound concentration 1 uM, replicate 2
[3] = 12 h, 10 µM, compound concentration 10 uM, replicate 1
[4] = 12 h, 10 µM, compound concentration 10 uM, replicate 2
[5] = 24 h, 1 µM, compound concentration 1 uM, replicate 1
[6] = 24 h, 1 µM, compound concentration 1 uM, replicate 2
[7] = 24 h, 10 µM, compound concentration 10 uM, replicate 1
[8] = 24 h, 10 µM, compound concentration 10 uM, replicate 2
[9] = 48 h, 1 µM, compound concentration 1 uM, replicate 1
[10] = 48 h, 1 µM, compound concentration 1 uM, replicate 2
[11] = 48 h, 10 µM, compound concentration 10 uM, replicate 1
[12] = 48 h, 10 µM, compound concentration 10 uM, replicate 2

CC(=O)NCCc1c(Cc2ccccc2)[nH]c2ccccc12 [LUZINDOLE]
Population Apoptotic (%) [1]: 38%
Population Fragmented Nuclei (%) [1]: 7%
Population Healthy Nuclei (%) [1]: 79%
Population Hoechst High Intensity Objects (%) [1]: 11%
Population Membrane Permeable-Phenotype (%) [1]: 0%
Population Mitochondria Different-Phenotype (%) [1]: 54%
Population Mitotic Cells (%) [1]: 61%
Population Normal (%) [1]: 88%
Population Pyknosed Nuclei (%) [1]: 12%
Population Tubulin-Different-Phenotype (%) [1]: 39%
Total Cell Count [1]: 412
Population Apoptotic (%) [2]: 43%
Population Fragmented Nuclei (%) [2]: 5%
Population Healthy Nuclei (%) [2]: 80%
Population Hoechst High Intensity Objects (%) [2]: 8%
Population Mitochondria Different-Phenotype (%) [2]: 68%
Population Mitotic Cells (%) [2]: 56%
Population Normal (%) [2]: 91%
Population Pyknosed Nuclei (%) [2]: 13%
Population Tubulin-Different-Phenotype (%) [2]: 27%
Total Cell Count [2]: 304
Population Apoptotic (%) [3]: 37%
Population Fragmented Nuclei (%) [3]: 8%
Population Healthy Nuclei (%) [3]: 77%
Population Hoechst High Intensity Objects (%) [3]: 10%
Population Membrane Permeable-Phenotype (%) [3]: 0%
Population Mitochondria Different-Phenotype (%) [3]: 61%
Population Mitotic Cells (%) [3]: 62%
Population Normal (%) [3]: 89%
Population Pyknosed Nuclei (%) [3]: 14%
Population Tubulin-Different-Phenotype (%) [3]: 45%
Total Cell Count [3]: 379
Population Apoptotic (%) [4]: 53%
Population Fragmented Nuclei (%) [4]: 5%
Population Healthy Nuclei (%) [4]: 80%
Population Hoechst High Intensity Objects (%) [4]: 9%
Population Mitochondria Different-Phenotype (%) [4]: 72%
Population Mitotic Cells (%) [4]: 46%
Population Normal (%) [4]: 90%
Population Tubulin-Different-Phenotype (%) [4]: 35%
Total Cell Count [4]: 315
Population Apoptotic (%) [5]: 20%
Population Fragmented Nuclei (%) [5]: 12%
Population Healthy Nuclei (%) [5]: 75%
Population Hoechst High Intensity Objects (%) [5]: 7%
Population Membrane Permeable-Phenotype (%) [5]: 0%
Population Mitochondria Different-Phenotype (%) [5]: 33%
Population Mitotic Cells (%) [5]: 80%
Population Normal (%) [5]: 92%
Population Pyknosed Nuclei (%) [5]: 11%
Population Tubulin-Different-Phenotype (%) [5]: 26%
Total Cell Count [5]: 546
Population Apoptotic (%) [6]: 40%
Population Fragmented Nuclei (%) [6]: 7%
Population Healthy Nuclei (%) [6]: 82%
Population Hoechst High Intensity Objects (%) [6]: 8%
Population Mitochondria Different-Phenotype (%) [6]: 45%
Population Mitotic Cells (%) [6]: 60%
Population Normal (%) [6]: 91%
Population Pyknosed Nuclei (%) [6]: 10%
Population Tubulin-Different-Phenotype (%) [6]: 18%
Total Cell Count [6]: 379
Population Apoptotic (%) [7]: 40%
Population Fragmented Nuclei (%) [7]: 9%
Population Healthy Nuclei (%) [7]: 81%
Population Hoechst High Intensity Objects (%) [7]: 10%
Population Membrane Permeable-Phenotype (%) [7]: 1%
Population Mitochondria Different-Phenotype (%) [7]: 40%
Population Mitotic Cells (%) [7]: 60%
Population Normal (%) [7]: 89%
Population Pyknosed Nuclei (%) [7]: 8%
Population Tubulin-Different-Phenotype (%) [7]: 32%
Total Cell Count [7]: 502
Population Apoptotic (%) [8]: 28%
Population Fragmented Nuclei (%) [8]: 11%
Population Healthy Nuclei (%) [8]: 77%
Population Hoechst High Intensity Objects (%) [8]: 11%
Population Membrane Permeable-Phenotype (%) [8]: 0%
Population Mitochondria Different-Phenotype (%) [8]: 58%
Population Mitotic Cells (%) [8]: 71%
Population Normal (%) [8]: 88%
Population Pyknosed Nuclei (%) [8]: 11%
Population Tubulin-Different-Phenotype (%) [8]: 24%
Total Cell Count [8]: 388
Population Apoptotic (%) [9]: 24%
Population Fragmented Nuclei (%) [9]: 16%
Population Healthy Nuclei (%) [9]: 78%
Population Hoechst High Intensity Objects (%) [9]: 3%
Population Membrane Permeable-Phenotype (%) [9]: 1%
Population Mitochondria Different-Phenotype (%) [9]: 16%
Population Mitotic Cells (%) [9]: 75%
Population Normal (%) [9]: 96%
Population Pyknosed Nuclei (%) [9]: 5%
Population Tubulin-Different-Phenotype (%) [9]: 12%
Total Cell Count [9]: 965
Population Apoptotic (%) [10]: 46%
Population Fragmented Nuclei (%) [10]: 12%
Population Healthy Nuclei (%) [10]: 82%
Population Hoechst High Intensity Objects (%) [10]: 6%
Population Membrane Permeable-Phenotype (%) [10]: 0%
Population Mitochondria Different-Phenotype (%) [10]: 23%
Population Mitotic Cells (%) [10]: 53%
Population Normal (%) [10]: 93%
Population Tubulin-Different-Phenotype (%) [10]: 13%
Total Cell Count [10]: 522
Population Apoptotic (%) [11]: 27%
Population Fragmented Nuclei (%) [11]: 13%
Population Healthy Nuclei (%) [11]: 79%
Population Hoechst High Intensity Objects (%) [11]: 9%
Population Membrane Permeable-Phenotype (%) [11]: 0%
Population Mitochondria Different-Phenotype (%) [11]: 27%
Population Mitotic Cells (%) [11]: 72%
Population Normal (%) [11]: 90%
Population Pyknosed Nuclei (%) [11]: 7%
Population Tubulin-Different-Phenotype (%) [11]: 17%
Total Cell Count [11]: 742
Population Apoptotic (%) [12]: 36%
Population Fragmented Nuclei (%) [12]: 11%
Population Healthy Nuclei (%) [12]: 82%
Population Hoechst High Intensity Objects (%) [12]: 6%
Population Mitochondria Different-Phenotype (%) [12]: 32%
Population Mitotic Cells (%) [12]: 63%
Population Normal (%) [12]: 93%
Population Pyknosed Nuclei (%) [12]: 5%
Population Tubulin-Different-Phenotype (%) [12]: 19%
Total Cell Count [12]: 573

N[C@@]1(C(=O)O)CO[C@H]2[C@H](C(=O)O)[C@H]21 [LY-379268]
Population Apoptotic (%) [1]: 40%
Population Fragmented Nuclei (%) [1]: 6%
Population Healthy Nuclei (%) [1]: 81%
Population Hoechst High Intensity Objects (%) [1]: 5%
Population Membrane Permeable-Phenotype (%) [1]: 0%
Population Mitochondria Different-Phenotype (%) [1]: 38%
Population Mitotic Cells (%) [1]: 60%
Population Normal (%) [1]: 94%
Population Pyknosed Nuclei (%) [1]: 12%
Population Tubulin-Different-Phenotype (%) [1]: 26%
Total Cell Count [1]: 396
Population Apoptotic (%) [2]: 42%
Population Healthy Nuclei (%) [2]: 80%
Population Hoechst High Intensity Objects (%) [2]: 10%
Population Membrane Permeable-Phenotype (%) [2]: 1%
Population Mitochondria Different-Phenotype (%) [2]: 57%
Population Mitotic Cells (%) [2]: 57%
Population Normal (%) [2]: 89%
Population Tubulin-Different-Phenotype (%) [2]: 18%
Total Cell Count [2]: 411
Population Apoptotic (%) [3]: 27%
Population Fragmented Nuclei (%) [3]: 10%
Population Healthy Nuclei (%) [3]: 78%
Population Hoechst High Intensity Objects (%) [3]: 8%
Population Membrane Permeable-Phenotype (%) [3]: 0%
Population Mitochondria Different-Phenotype (%) [3]: 33%
Population Mitotic Cells (%) [3]: 72%
Population Normal (%) [3]: 91%
Population Pyknosed Nuclei (%) [3]: 10%
Population Tubulin-Different-Phenotype (%) [3]: 31%
Total Cell Count [3]: 437
Population Apoptotic (%) [4]: 52%
Population Fragmented Nuclei (%) [4]: 8%
Population Healthy Nuclei (%) [4]: 79%
Population Hoechst High Intensity Objects (%) [4]: 7%
Population Mitochondria Different-Phenotype (%) [4]: 51%
Population Mitotic Cells (%) [4]: 47%
Population Normal (%) [4]: 92%
Population Pyknosed Nuclei (%) [4]: 12%
Population Tubulin-Different-Phenotype (%) [4]: 18%
Total Cell Count [4]: 380
Population Apoptotic (%) [5]: 30%
Population Fragmented Nuclei (%) [5]: 8%
Population Healthy Nuclei (%) [5]: 79%
Population Hoechst High Intensity Objects (%) [5]: 2%
Population Membrane Permeable-Phenotype (%) [5]: 0%
Population Mitochondria Different-Phenotype (%) [5]: 21%
Population Mitotic Cells (%) [5]: 70%
Population Normal (%) [5]: 97%
Population Pyknosed Nuclei (%) [5]: 11%
Population Tubulin-Different-Phenotype (%) [5]: 20%
Total Cell Count [5]: 517
Population Apoptotic (%) [6]: 29%
Population Fragmented Nuclei (%) [6]: 7%
Population Healthy Nuclei (%) [6]: 83%
Population Hoechst High Intensity Objects (%) [6]: 7%
Population Mitochondria Different-Phenotype (%) [6]: 31%
Population Normal (%) [6]: 92%
Population Pyknosed Nuclei (%) [6]: 9%
Population Tubulin-Different-Phenotype (%) [6]: 13%
Total Cell Count [6]: 481
Population Apoptotic (%) [7]: 36%
Population Fragmented Nuclei (%) [7]: 10%
Population Healthy Nuclei (%) [7]: 79%
Population Hoechst High Intensity Objects (%) [7]: 6%
Population Membrane Permeable-Phenotype (%) [7]: 0%
Population Mitochondria Different-Phenotype (%) [7]: 24%
Population Mitotic Cells (%) [7]: 63%
Population Normal (%) [7]: 93%
Population Pyknosed Nuclei (%) [7]: 9%
Population Tubulin-Different-Phenotype (%) [7]: 15%
Total Cell Count [7]: 551
Population Apoptotic (%) [8]: 43%
Population Fragmented Nuclei (%) [8]: 8%
Population Healthy Nuclei (%) [8]: 82%
Population Hoechst High Intensity Objects (%) [8]: 8%
Population Mitochondria Different-Phenotype (%) [8]: 39%
Population Mitotic Cells (%) [8]: 56%
Population Normal (%) [8]: 91%
Total Cell Count [8]: 470
Population Apoptotic (%) [9]: 26%
Population Fragmented Nuclei (%) [9]: 13%
Population Healthy Nuclei (%) [9]: 79%
Population Hoechst High Intensity Objects (%) [9]: 3%
Population Membrane Permeable-Phenotype (%) [9]: 1%
Population Mitochondria Different-Phenotype (%) [9]: 15%
Population Mitotic Cells (%) [9]: 73%
Population Normal (%) [9]: 97%
Population Pyknosed Nuclei (%) [9]: 6%
Population Tubulin-Different-Phenotype (%) [9]: 9%
Total Cell Count [9]: 866
Population Apoptotic (%) [10]: 33%
Population Fragmented Nuclei (%) [10]: 10%
Population Healthy Nuclei (%) [10]: 81%
Population Hoechst High Intensity Objects (%) [10]: 7%
Population Membrane Permeable-Phenotype (%) [10]: 0%
Population Mitochondria Different-Phenotype (%) [10]: 22%
Population Mitotic Cells (%) [10]: 66%
Population Normal (%) [10]: 92%
Population Pyknosed Nuclei (%) [10]: 7%
Population Tubulin-Different-Phenotype (%) [10]: 14%
Total Cell Count [10]: 611
Population Apoptotic (%) [11]: 24%
Population Fragmented Nuclei (%) [11]: 16%
Population Healthy Nuclei (%) [11]: 75%
Population Hoechst High Intensity Objects (%) [11]: 4%
Population Membrane Permeable-Phenotype (%) [11]: 1%
Population Mitochondria Different-Phenotype (%) [11]: 18%
Population Mitotic Cells (%) [11]: 75%
Population Normal (%) [11]: 95%
Population Pyknosed Nuclei (%) [11]: 7%
Population Tubulin-Different-Phenotype (%) [11]: 10%
Total Cell Count [11]: 781
Population Apoptotic (%) [12]: 25%
Population Fragmented Nuclei (%) [12]: 11%
Population Healthy Nuclei (%) [12]: 80%
Population Membrane Permeable-Phenotype (%) [12]: 0%
Population Mitochondria Different-Phenotype (%) [12]: 19%
Population Tubulin-Different-Phenotype (%) [12]: 9%
Total Cell Count [12]: 689
